# Only a selection was taken, and hits are over-represented in it overall.
# IDH1 R132H inh: inhibitors of IDH1 R132H reductase, primary screen, biochemical, plate reader, single point | 70,000 compounds, 0.18% hits | diaphorase/resazurin fluorescence, 60 min | Isocitrate dehydrogenase [NADP] cytoplasmic (Homo sapiens), O75874 | AID 624101, 2012 | inhibition, % at 10 µM; in the data active = inhibition above about 34%; inconclusive = no clear call, values can overlap the other calls; inactive = below about 11%
# Target sequence (O75874 whole entry R132H): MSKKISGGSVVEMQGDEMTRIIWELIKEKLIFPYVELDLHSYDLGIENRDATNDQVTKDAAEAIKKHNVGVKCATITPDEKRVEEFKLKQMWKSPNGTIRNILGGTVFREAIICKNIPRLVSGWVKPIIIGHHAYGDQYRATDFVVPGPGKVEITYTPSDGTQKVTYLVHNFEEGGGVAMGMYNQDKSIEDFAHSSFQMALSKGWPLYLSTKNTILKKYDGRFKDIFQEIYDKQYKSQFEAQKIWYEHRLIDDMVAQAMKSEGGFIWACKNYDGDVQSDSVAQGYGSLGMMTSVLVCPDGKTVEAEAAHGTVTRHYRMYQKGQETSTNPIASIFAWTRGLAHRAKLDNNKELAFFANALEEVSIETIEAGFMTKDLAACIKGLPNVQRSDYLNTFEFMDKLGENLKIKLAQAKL
# T cruzi growth-1: T. cruzi intracellular proliferation inhibitors, primary screen, cell-based, beta-gal Tulahuen parasites, NIH3T3 host, luminescence; T. cruzi beta-gal in NIH3T3, GalScreen luminescence, 90 h; inhibition, % at 8.34 µM; 77,000 compounds, 5.9% hits;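 active = mean inhibition above about 93%, with at least 55% of replicates each passing it, limit read from the data, passing the limit was not always enough; inconclusive = only one of those two conditions holds; inactive = neither condition holds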
# GASC1 inh: inhibitors of GASC-1 (KDM4C) histone demethylase, primary screen, biochemical, single concentration HTS. inhibition, % at 12.5 µM. GST-KDM4C 2-372, H3K9me3 peptide, LANCE TR-FRET. Lysine-specific demethylase 4C (Homo sapiens), Q9H3R0. AID 720574, 2013. 96,000 compounds, 0.15% hits;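 active = mean replicate inhibition above about 25%, with at least 55% of replicates also reaching it, limit read from the data, passing the limit was not always enough; inconclusive = only one of those two conditions met; inactive = neither condition met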
#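 System – N-terminal GST-fused human GASC-1 (KDM4C) fragment, residues 2-372 · Input – enzyme final amount 10 nM · Technique – LANCE TR-FRET, Eu antibody, ULight-streptavidin, EDTA, ex 340 nm, em 618/671 nm · Medium – HEPES buffer, pH 7.5, plus ascorbate · Incubation – enzyme reaction 30 min, then detection 60 min, both room temperature · Reagent – H3K9me3 peptide with Fe(II)/2OG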
# T cruzi growth-2: T. cruzi intracellular proliferation inhibitors, confirmation, cell-based, NIH3T3 host, beta-gal parasite, luminescence, cherry-pick. shares compounds with T cruzi growth-1. T. cruzi beta-gal in NIH3T3, GalScreen luminescence, 90 h. inhibition, % at 8.35 µM. 5,600 compounds, 72% hits. AID 651739, 2012;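 active = mean replicate inhibition above about 95% and at least 55% of replicates individually reaching it, limit read from the data; inconclusive = only one of the two criteria is met; inactive = neither criterion is met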
# T cruzi growth-3: inhibitors of intracellular T. cruzi replication, confirmation, NIH3T3 host cells, beta-gal parasites, cherry-pick, set 2; shares compounds with T cruzi growth-1; T. cruzi beta-gal in NIH3T3, GalScreen luminescence, 90 h; inhibition, % at 2.09 µM; 5,600 compounds, 21% hits;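 active = mean inhibition above about 95%, with at least 55% of replicates also reaching it, limit read from the data; inconclusive = meets just one of the two conditions; inactive = meets neither condition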
# 3T3 cytotox: cytotoxicity in mouse NIH/3T3 fibroblasts, confirmation, cytotoxicity control for T. cruzi proliferation inhibitor project, cell-based, cherry-pick, single point; cytotoxicity (signal decrease), % at 8.35 µM; NIH/3T3 viability, CellTiter-Glo ATP luminescence, 90 h; 5,600 compounds, 14% hits; shares compounds with T cruzi growth-1;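 active = mean signal decrease across replicates above about 35% based on untreated-well scatter, with enough replicates individually passing, limit read from the data; inconclusive = no rule stated though some were filed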
# NIH3T3 tox 2: NIH/3T3 fibroblast cytotoxicity, confirmation, cytotoxicity control, cell-based, cherry-pick, single point, set 2; shares compounds with T cruzi growth-1; NIH/3T3 viability, CellTiter-Glo ATP luminescence, 90 h; inhibition, % at 24.9 µM; 5,600 compounds, 56% hits;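 active = mean loss of cell viability signal at or above a set limit, and enough replicates individually reaching it; inconclusive = meets only the mean limit or only the replicate share; inactive = meets neither condition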
# Hits are given with their value; 0 = inactive; ? = inconclusive; - = no result shown.
SMILES,IDH1 R132H inh,T cruzi growth-1,GASC1 inh,T cruzi growth-2,T cruzi growth-3,3T3 cytotox,NIH3T3 tox 2
COc1ccc(S(=O)(=O)Nc2ccc3c(c2)C(=O)N([C@@H](C)CO)C[C@H](C)[C@@H](CN(C)S(=O)(=O)c2cccs2)OCCCC[C@@H](C)O3)cc1,0,109,0,103,0,0,0
COc1ccccc1CNC(=O)C[C@@H]1CC[C@H]2[C@@H](COC[C@H](O)CN2Cc2cccc(-c3ccncc3)c2)O1,-,0,0,-,-,-,-
C[C@H]1CCCCO[C@@H](CN(C)CC2CCCCC2)[C@@H](C)CN([C@@H](C)CO)C(=O)c2cc(NC(=O)Nc3ccc(F)cc3)ccc2O1,0,125,0,101,120,60,103
C[C@H](CO)N1C[C@H](C)[C@H](CN(C)S(=O)(=O)c2ccccc2F)Oc2ncc(C#Cc3ccccc3)cc2C1=O,0,0,-,-,-,-,-
C[C@@H]1CCCCO[C@@H](CN(C)Cc2ccc(C(F)(F)F)cc2)[C@@H](C)CN([C@@H](C)CO)C(=O)c2cc(NC(=O)Nc3cccc4ccccc34)ccc2O1,0,?,0,108,100,0,0
C[C@@H]1CN([C@H](C)CO)C(=O)c2cc(NS(=O)(=O)c3ccc(Cl)cc3)ccc2O[C@@H](C)CCCCO[C@H]1CN(C)S(=O)(=O)c1ccccc1,0,-,0,-,-,-,-
O=C(CCCCCCC(=O)N/N=C/c1ccc(Br)o1)NO,0,-,-,-,-,-,-
CN1C(=O)c2cc(NC(=O)c3ccc(Cl)cc3)ccc2OC[C@H]2O[C@H](CC(=O)NCc3cccc(F)c3)CC[C@@H]21,-,0,0,-,-,-,-
O=C(CSc1nnc(-c2cccc(Cl)c2)n1-c1ccccc1)Nc1ccc(F)c(F)c1,0,-,-,-,-,-,-
C[C@H](CO)N1C[C@H](C)[C@H](CN(C)C(=O)Nc2cccc3ccccc23)Oc2ncc(-c3cc4ccccc4o3)cc2C1=O,0,?,0,102,0,45,102
Cc1ccccc1S(=O)(=O)N1CC[C@@H]2[C@H]1c1cc(Br)ccc1N(C)[C@H]2CO,-,0,0,-,-,-,-
Cc1ccc(OCC(=O)Nc2ccccc2N2CCN(S(C)(=O)=O)CC2)cc1,0,-,-,-,-,-,-
C[C@@H]1CN([C@H](C)CO)S(=O)(=O)c2ccc(C#CC3CC3)cc2O[C@H]1CN(C)C(=O)c1ccncc1,0,0,0,-,-,-,-
COc1cccc2cc(C(=O)C3C(=O)C(=O)N(CCN4CCOCC4)C3c3cccc(Cl)c3)oc12 (centres undefined),0,-,-,-,-,-,-
COc1ccc(NC(=O)Nc2ccc3c(c2)C(=O)N([C@@H](C)CO)C[C@@H](C)[C@H](CN(C)Cc2ccccc2)OCCCC[C@@H](C)O3)cc1,0,98,0,111,0,0,0
C[C@H]1CN([C@@H](C)CO)S(=O)(=O)c2ccc(/C=C/c3ccccc3)cc2O[C@H]1CN(C)Cc1cccnc1,-,-,0,-,-,-,-
Cc1c(Cl)cccc1NC(=O)CSc1nnc(-c2ccc(Cl)c(Cl)c2)n1C,0,-,-,-,-,-,-
C[C@H]1CN([C@@H](C)CO)S(=O)(=O)c2ccc(-c3ccncc3)cc2O[C@H]1CN(C)Cc1cncnc1,0,104,0,100,0,?,34
C[C@@H]1CN([C@H](C)CO)S(=O)(=O)c2ccc(C3=CCCC3)cc2O[C@H]1CN(C)CC1CCCC1,0,105,0,0,0,59,105
CCc1cccc(OCC(=O)Nc2ccccc2C(N)=O)c1,0,-,-,-,-,-,-
CCOc1cc(S(=O)(=O)NCc2ccco2)ccc1Cl,0,-,-,-,-,-,-
COc1ccccc1C#Cc1ccc2c(c1)O[C@@H](CN(C)Cc1ccncc1)[C@H](C)CN([C@@H](C)CO)S2(=O)=O,0,120.5,0,99.7,0,73.3,81.2
COc1ccc(CN(C)C[C@@H]2OCCCC[C@@H](C)Oc3ccc(NC(=O)Nc4ccc5c(c4)OCO5)cc3C(=O)N([C@@H](C)CO)C[C@H]2C)cc1,-,0,0,-,-,-,-
COc1ccccc1S(=O)(=O)N(C)C[C@H]1Oc2cc(Br)ccc2S(=O)(=O)N([C@H](C)CO)C[C@H]1C,-,-,0,-,-,-,-
C[C@H]1CN([C@@H](C)CO)S(=O)(=O)c2ccc(C#CC3CCCC3)cc2O[C@H]1CN(C)C(=O)c1cccc(F)c1,0,124,0,0,0,0,103
SMILES,IDH1 R132H inh,T cruzi growth-1,GASC1 inh,T cruzi growth-2,T cruzi growth-3,3T3 cytotox,NIH3T3 tox 2
O=C(NCC1CC1)[C@@H]1[C@@H](CO)[C@@H]2Cn3c(ccc(-c4cncnc4)c3=O)[C@@H]2N1C(=O)NC1CCCC1,-,0,0,-,-,-,-
Cc1noc(C)c1S(=O)(=O)Nc1ccc2c(c1)CC(=O)N([C@H](C)CO)C[C@H](C)[C@H](CN(C)C(=O)NC(C)C)O2,0,0,0,-,-,-,-
CC(C)CC#Cc1ccc2c(c1)O[C@@H](CN(C)C(=O)C1CC1)[C@H](C)CN([C@H](C)CO)S2(=O)=O,-,0,0,-,-,-,-
CCN(CC(=O)Nc1ccccc1OC)S(=O)(=O)c1ccc(Cl)cc1,0,-,-,-,-,-,-
C[C@@H]1CCCCO[C@@H](CN(C)S(=O)(=O)c2cn(C)cn2)[C@H](C)CN([C@H](C)CO)C(=O)c2cc(NS(C)(=O)=O)ccc2O1,0,0,0,-,-,-,-
C[C@H]1CN([C@@H](C)CO)S(=O)(=O)c2ccc(-c3cncnc3)cc2O[C@H]1CN(C)Cc1cncnc1,0,0,0,-,-,-,-
COc1ccc(NC(=O)Nc2ccc3c(c2)C(=O)N([C@@H](C)CO)C[C@H](C)[C@@H](CN(C)Cc2ccc4c(c2)OCO4)OCCCC[C@H](C)O3)cc1,-,?,0,103,0,0,105
O=C(c1ccc(F)cc1)N1CCCCN2[C@H](CO)[C@H](c3ccc(-c4ccc(F)cc4)cc3)[C@@H]2C1,-,105,-,108,0,0,73
COc1ccc(NC(=O)N2CCCCN3[C@H](C2)[C@@H](c2ccc(-c4ccccc4C)cc2)[C@@H]3CO)cc1,-,98,0,98,0,0,104
CC(C)CC#Cc1ccc2c(c1)O[C@@H](CN(C)Cc1ccccn1)[C@@H](C)CN([C@@H](C)CO)S2(=O)=O,0,116,0,105,0,0,102
Cc1cccc(S(=O)(=O)N2C[C@H]3[C@@H](c4ccccc42)[C@@H](CO)N3CC2CCCC2)c1,-,99.1,0,103.6,0,0,103.2
CC(C)NC(=O)N(C)C[C@H]1Oc2cc(-c3ccccc3)ccc2S(=O)(=O)N([C@H](C)CO)C[C@H]1C,0,0,0,-,-,-,-
CCCC#Cc1ccc2c(c1)O[C@@H](CN(C)S(C)(=O)=O)[C@H](C)CN([C@H](C)CO)S2(=O)=O,0,0,0,-,-,-,-
NC(=O)CSc1nc2ccccc2n1CC(=O)N1CCCCC1,0,-,-,-,-,-,-
C[C@H]1CN([C@@H](C)CO)C(=O)c2cccc(NC(=O)Nc3ccc(C(F)(F)F)cc3)c2O[C@H]1CN(C)S(=O)(=O)c1cccs1,0,0,0,-,-,-,-
C[C@H](CO)N1C[C@H](C)[C@@H](CN(C)C)OCc2ccccc2-c2c(n(C)c3ccccc23)C1=O,0,?,0,0,0,0,0

# Compound activity (PubChem BioAssay)
